According to ChEMBL document CHEMBL1125019 (J Med Chem, 1990):

What was measured:
[1] = target: D(2) dopamine receptor (Rattus norvegicus, UniProt P61169); assay: Binding affinity against Dopamine receptor D2 from rat brain corpus striatum membrane
[2] = target: D(1A) dopamine receptor (Rattus norvegicus, UniProt P18901); assay: Binding affinity against Dopamine receptor D1 from rat brain corpus striatum membrane
Summary of the method: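 Four to six concentrations of each test agent. IC50 ± SEM obtained by computer-assisted curve fitting; Ki derived from IC50 using the Kd and ligand concentration.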

Chain of D(2) dopamine receptor (P61169 whole entry): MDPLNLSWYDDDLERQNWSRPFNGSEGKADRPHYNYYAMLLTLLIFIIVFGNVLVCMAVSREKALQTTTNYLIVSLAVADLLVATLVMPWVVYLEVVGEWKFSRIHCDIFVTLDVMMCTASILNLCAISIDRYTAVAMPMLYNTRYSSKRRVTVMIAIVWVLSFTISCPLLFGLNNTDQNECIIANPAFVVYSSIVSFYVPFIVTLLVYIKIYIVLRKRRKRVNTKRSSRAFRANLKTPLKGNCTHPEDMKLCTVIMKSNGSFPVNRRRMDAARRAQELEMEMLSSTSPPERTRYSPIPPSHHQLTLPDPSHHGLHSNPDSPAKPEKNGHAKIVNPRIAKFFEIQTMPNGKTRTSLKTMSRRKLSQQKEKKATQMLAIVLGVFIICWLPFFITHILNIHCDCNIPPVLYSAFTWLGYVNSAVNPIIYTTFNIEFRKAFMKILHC
Chain of D(1A) dopamine receptor (P18901 whole entry): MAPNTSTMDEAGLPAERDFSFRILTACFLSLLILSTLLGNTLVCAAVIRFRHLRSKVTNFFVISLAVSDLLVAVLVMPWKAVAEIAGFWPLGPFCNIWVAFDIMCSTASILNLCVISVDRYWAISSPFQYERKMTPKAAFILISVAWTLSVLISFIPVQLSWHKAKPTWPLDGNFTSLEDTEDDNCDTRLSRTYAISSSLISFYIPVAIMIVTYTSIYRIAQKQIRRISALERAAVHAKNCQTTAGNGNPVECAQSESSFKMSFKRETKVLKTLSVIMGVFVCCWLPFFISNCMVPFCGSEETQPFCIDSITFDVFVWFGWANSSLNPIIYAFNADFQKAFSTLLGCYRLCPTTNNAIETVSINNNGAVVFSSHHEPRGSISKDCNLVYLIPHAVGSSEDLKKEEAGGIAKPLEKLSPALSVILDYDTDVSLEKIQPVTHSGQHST

| SMILES | IC50 [1] [nM] | IC50 [2] [nM] |
| --- | --- | --- |
| CCCN1CCc2cc(F)cc3c2[C@H]1Cc1ccc(O)c(O)c1-3 | 0.071 | 1300 |
| CCCN1CCc2cc(F)cc3c2[C@H]1Cc1ccc2c(c1-3)OCO2 | 97.6 | 3100 |
| CCCN1CCc2cc(N)cc3c2[C@H]1Cc1ccc(O)c(O)c1-3 | 5.5 | > 10000 |
| CCCN1CCc2cc(N)cc3c2[C@H]1Cc1ccc2c(c1-3)OCO2 | 704 | > 10000 |
| CCCN1CCc2cc(O)cc3c2[C@H]1Cc1ccc(O)c(O)c1-3 | 0.32 | 1720 |
| CCCN1CCc2cc(Br)cc3c2[C@H]1Cc1ccc(O)c(O)c1-3 | 0.89 | 970 |
| CCCN1CCc2cc(OC)cc3c2[C@H]1Cc1ccc(O)c(O)c1-3 | 1.02 | 3340 |
